According to ChEMBL document CHEMBL1140237, “6-(2-Phenylethyl)nicotine: a novel nicotinic cholinergic receptor ligand” (Bioorg Med Chem Lett, 2005):
Calls of active or inactive are those of the source. No cut-off for these calls is given here.

Key:
[1] = target: T1, Neuronal acetylcholine receptor; alpha4/beta2 (Rattus norvegicus, UniProt P09483+P12390); experiment: Inhibition of [3H](-)-nicotine binding to rat brain (minus cerebellum) Nicotinic acetylcholine receptor alpha4-beta2; type: tissue-based
T1 sequence (P09483 whole entry): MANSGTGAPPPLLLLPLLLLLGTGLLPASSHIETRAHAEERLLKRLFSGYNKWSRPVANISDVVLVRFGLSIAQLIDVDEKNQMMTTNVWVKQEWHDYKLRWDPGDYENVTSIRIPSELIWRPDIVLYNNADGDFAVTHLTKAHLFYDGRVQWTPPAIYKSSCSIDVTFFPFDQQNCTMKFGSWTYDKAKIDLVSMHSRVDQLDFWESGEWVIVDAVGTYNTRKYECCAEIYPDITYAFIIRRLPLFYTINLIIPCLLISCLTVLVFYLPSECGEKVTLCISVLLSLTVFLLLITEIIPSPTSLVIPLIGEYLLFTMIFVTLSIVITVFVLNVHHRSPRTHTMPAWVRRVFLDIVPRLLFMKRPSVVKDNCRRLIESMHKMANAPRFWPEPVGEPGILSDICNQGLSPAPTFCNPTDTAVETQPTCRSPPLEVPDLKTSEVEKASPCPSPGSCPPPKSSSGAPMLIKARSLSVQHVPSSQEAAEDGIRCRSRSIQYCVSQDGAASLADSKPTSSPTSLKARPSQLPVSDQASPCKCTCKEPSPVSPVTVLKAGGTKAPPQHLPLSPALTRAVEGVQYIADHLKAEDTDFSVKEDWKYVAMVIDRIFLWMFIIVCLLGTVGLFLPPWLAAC
T1 sequence (P12390 whole entry): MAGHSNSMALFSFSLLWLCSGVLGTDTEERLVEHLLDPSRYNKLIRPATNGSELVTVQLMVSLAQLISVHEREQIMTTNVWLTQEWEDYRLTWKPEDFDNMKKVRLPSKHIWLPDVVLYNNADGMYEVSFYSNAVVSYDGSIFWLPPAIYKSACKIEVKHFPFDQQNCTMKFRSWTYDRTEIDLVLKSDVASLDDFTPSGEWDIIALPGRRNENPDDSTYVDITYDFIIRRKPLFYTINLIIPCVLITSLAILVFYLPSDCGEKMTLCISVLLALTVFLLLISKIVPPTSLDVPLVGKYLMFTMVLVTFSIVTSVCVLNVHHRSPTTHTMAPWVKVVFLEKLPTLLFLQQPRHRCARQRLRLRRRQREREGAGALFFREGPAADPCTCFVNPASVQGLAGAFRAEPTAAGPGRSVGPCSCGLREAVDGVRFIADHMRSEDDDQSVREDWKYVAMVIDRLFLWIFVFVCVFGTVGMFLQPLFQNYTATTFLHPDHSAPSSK
Procedure, shortened: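 Rat brain homogenate with cerebellum removed, labelled with [3H](-)nicotine. IC50 taken from a plot of log concentration against percent displacement, then converted to Ki. At least triplicate.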

[2] = target: T1, Neuronal acetylcholine receptor; alpha4/beta2; experiment: Inhibition of [3H]epibatidine binding to rat Nicotinic acetylcholine receptor alpha4-beta2; type: protein-complex assay
[3] = target: Neuronal acetylcholine receptor; alpha3/beta2 (Rattus norvegicus, UniProt P04757+P12390); experiment: Binding affinity for rat Nicotinic acetylcholine receptor alpha3-beta2; type: protein-complex assay
Sequence of Neuronal acetylcholine receptor; alpha3/beta2 (P04757 whole entry): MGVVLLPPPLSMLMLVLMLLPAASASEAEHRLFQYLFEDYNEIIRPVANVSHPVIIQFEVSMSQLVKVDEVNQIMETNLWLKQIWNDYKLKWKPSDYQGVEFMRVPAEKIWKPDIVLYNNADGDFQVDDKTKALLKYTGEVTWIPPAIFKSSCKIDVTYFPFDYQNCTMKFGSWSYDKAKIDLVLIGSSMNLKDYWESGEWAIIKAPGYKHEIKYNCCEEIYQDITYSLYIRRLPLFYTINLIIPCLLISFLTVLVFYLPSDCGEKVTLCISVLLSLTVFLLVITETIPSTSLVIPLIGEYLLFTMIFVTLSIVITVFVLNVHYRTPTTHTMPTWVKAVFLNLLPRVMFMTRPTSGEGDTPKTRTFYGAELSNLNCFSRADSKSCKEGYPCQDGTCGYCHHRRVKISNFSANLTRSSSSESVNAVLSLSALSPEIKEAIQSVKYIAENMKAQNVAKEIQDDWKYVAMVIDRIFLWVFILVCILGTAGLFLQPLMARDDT
Sequence of Neuronal acetylcholine receptor; alpha3/beta2 (P12390 whole entry): as the sequence (P12390 whole entry) above
Procedure, shortened: (§1)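 Binding run by the NIMH Psychoactive Drug Screening Program under standard protocols, using cloned rat receptor preparations.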

Mus musculus [4] = experiment: Nicotine-like action of the compound tested in mouse in spontaneous activity assay at 15 mg/kg sc dose; NA = Not active; type: functional, organism-based; set-up: dose 15 mg/kg
Procedure, shortened: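 Male ICR mice (20–25 g), at least six per dose, given compound or 0.9% saline sc. Placed in individual photocell activity cages 5 min after injection. Beam interruptions counted over the next 10 min.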

[5] = target: Neuronal acetylcholine receptor; alpha3/beta4 (Rattus norvegicus, UniProt P04757+P12392); experiment: Binding affinity for rat Nicotinic acetylcholine receptor alpha3-beta4; type: protein-complex assay; procedure, shortened: as §1
Sequence of Neuronal acetylcholine receptor; alpha3/beta4 (P04757 whole entry): as the sequence (P04757 whole entry) above
Sequence of Neuronal acetylcholine receptor; alpha3/beta4 (P12392 whole entry): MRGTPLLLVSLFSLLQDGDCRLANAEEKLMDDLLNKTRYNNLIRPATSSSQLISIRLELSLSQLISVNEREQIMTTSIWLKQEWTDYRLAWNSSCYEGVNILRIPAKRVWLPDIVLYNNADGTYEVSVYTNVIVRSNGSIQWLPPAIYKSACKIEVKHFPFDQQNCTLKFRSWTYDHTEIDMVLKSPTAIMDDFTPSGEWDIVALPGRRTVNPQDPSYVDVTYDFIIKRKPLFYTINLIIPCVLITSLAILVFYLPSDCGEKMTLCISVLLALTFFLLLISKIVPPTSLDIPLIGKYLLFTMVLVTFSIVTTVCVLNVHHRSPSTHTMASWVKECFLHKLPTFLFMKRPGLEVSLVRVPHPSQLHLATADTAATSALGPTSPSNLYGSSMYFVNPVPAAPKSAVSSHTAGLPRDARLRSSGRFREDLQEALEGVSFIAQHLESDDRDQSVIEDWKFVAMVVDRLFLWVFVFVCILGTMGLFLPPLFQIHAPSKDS

[6] = target: Neuronal acetylcholine receptor; alpha4/beta4 (Rattus norvegicus, UniProt P09483+P12392); experiment: Binding affinity for rat Nicotinic acetylcholine receptor alpha4-beta4; type: protein-complex assay; procedure, shortened: as §1
Sequence of Neuronal acetylcholine receptor; alpha4/beta4 (P09483 whole entry): as the sequence (P09483 whole entry) above
Sequence of Neuronal acetylcholine receptor; alpha4/beta4 (P12392 whole entry): as the sequence (P12392 whole entry) above

[7] = target: Neuronal acetylcholine receptor; alpha2/beta4 (Rattus norvegicus, UniProt P12389+P12392); experiment: Binding affinity for rat Nicotinic acetylcholine receptor alpha2-beta4; type: protein-complex assay; procedure, shortened: as §1
Sequence of Neuronal acetylcholine receptor; alpha2/beta4 (P12389 whole entry): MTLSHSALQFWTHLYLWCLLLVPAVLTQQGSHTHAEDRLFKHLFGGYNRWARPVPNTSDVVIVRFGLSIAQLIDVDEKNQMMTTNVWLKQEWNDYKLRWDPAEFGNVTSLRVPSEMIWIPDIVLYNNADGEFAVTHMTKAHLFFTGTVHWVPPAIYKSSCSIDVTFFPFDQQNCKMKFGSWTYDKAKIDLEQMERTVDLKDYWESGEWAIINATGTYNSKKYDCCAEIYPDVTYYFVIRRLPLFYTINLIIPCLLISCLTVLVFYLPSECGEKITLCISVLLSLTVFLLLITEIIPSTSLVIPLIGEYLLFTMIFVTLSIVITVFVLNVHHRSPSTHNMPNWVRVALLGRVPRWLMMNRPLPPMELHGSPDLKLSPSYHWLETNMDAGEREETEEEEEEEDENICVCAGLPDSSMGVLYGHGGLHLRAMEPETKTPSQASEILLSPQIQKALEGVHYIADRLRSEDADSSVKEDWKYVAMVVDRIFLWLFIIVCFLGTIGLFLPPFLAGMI
Sequence of Neuronal acetylcholine receptor; alpha2/beta4 (P12392 whole entry): as the sequence (P12392 whole entry) above

[8] = target: Neuronal acetylcholine receptor; alpha2/beta2 (Rattus norvegicus, UniProt P12389+P12390); experiment: Binding affinity for rat Nicotinic acetylcholine receptor alpha2-beta2; type: protein-complex assay; procedure, shortened: as §1
Sequence of Neuronal acetylcholine receptor; alpha2/beta2 (P12389 whole entry): as the sequence (P12389 whole entry) above
Sequence of Neuronal acetylcholine receptor; alpha2/beta2 (P12390 whole entry): as the sequence (P12390 whole entry) above

Mus musculus [9] = experiment: Nicotine-like action of the compound tested in mouse in hypothermia assay at 15 mg/kg sc dose; NA = Not active; type: functional, organism-based; set-up: dose 15 mg/kg
Procedure, shortened: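 Male ICR mice (20–25 g), at least six per dose, given compound or saline sc. Rectal temperature read by thermistor probe inserted 24 mm, just before and 30 min after injection.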

Mus musculus [10] = experiment: Percent of maximal possible antinociceptive effect at 15 mg/kg dose; failed to produce effect; type: functional

Row | SMILES | Ki [1] | further results
1 | CCN(C)CCc1ccc(CCc2ccccc2)nc1 | > 10000 nM | 
2 | CN1CCCC1c1ccc(CCCc2ccccc2)nc1 (single isomer, unassigned; (-)) | 72 nM | 
3 | CN1CCCC1c1ccc(CCc2ccccc2)nc1 (stereo not given) | 15 nM | Ki [2]: 200 nM; Ki [3]: 2000 nM; Activity (Mus musculus [4]): inactive; Ki [5]: 4.6 µM; Ki [6]: 400 nM; Ki [7]: 1200 nM; Ki [8]: 490 nM; Activity (Mus musculus [9]): inactive; MPE (Mus musculus [10]): 2%
4 | CN1CCCC1c1ccc(CCc2ccc(Cl)cc2)nc1 (stereo not given) | 40 nM | 
5 | CN1CCCC1c1ccc(/C=C/c2ccccc2)nc1 (stereo not given) | 350 nM | 
6 | CN1CCCC1c1ccc(CCCc2ccccc2)nc1 (single isomer, unassigned; (+)) | > 10000 nM | 
7 | COc1ccc(CCc2ccc(C3CCCN3C)cn2)cc1 (stereo not given) | 10 nM | 
8 | CCCc1ccc(C2CCCN2C)cn1 (stereo not given) | 17 nM | 
9 | CN1CCCC1c1ccc(CC(O)c2ccccc2)nc1 (stereo not given) | 275 nM | 
10 | CCc1ccc(C2CCCN2C)cn1 (stereo not given) | 5.6 nM | 
11 | CN1CCCC1c1ccc(C(=O)O)nc1 (stereo not given) | > 10000 nM | 
